In brackets after ≈: the same amount, converted by molar mass.

What all share (assay type): cell-based
Assay [1] has as its system Staphylococcus aureus (ATCC 29213). Put plainly: Paper disk diffusion MIC. To be noted: ATCC29213, 24 h, read-out: Minimal Inhibitory Concentration (MIC). The procedure, abridged:
(§1)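 Paper disk diffusion MIC. Paper disks (12.7 mm) were loaded with test compound at different concentrations, dried and placed on nutrient agar inoculated with the test organism. Growth inhibition was examined after 24 hrs at 37°C. Each test was done three times, and values are the mean ± standard error.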
For orientation: Agar diffusion results depend on both activity and mobility in agar.

Assay [2] concerns Escherichia coli (ATCC 25922). Description: Agar plate diffusion, inhibition zone. The conditions noted are these: ATCC25922, 24 h, read-out: Mean Diameter of Inhibition Zone (IZ).
The test system of assay [3] is Pseudomonas aeruginosa (ATCC 27853). Description: Paper disk diffusion MIC. The conditions noted are these: ATCC27853, 24 h, read-out: Minimal Inhibitory Concentration (MIC). The procedure, abridged: as §1
Assay [4] has as its system MRSA. Description: Paper disk diffusion MIC. To be noted: Staphylococcus aureus, 24 h, read-out: Minimal Inhibitory Concentration (MIC). The procedure, abridged:
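Bacteria were grown on nutrient agar. Dried 12.7 mm paper disks loaded with a range of test compound concentrations were placed on inoculated agar plates. Growth inhibition was scored after 24 h at 37°C, and each test was replicated three times.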

Assay [5] has as its system Pseudomonas aeruginosa (ATCC 27853). Put plainly: Agar plate diffusion, inhibition zone. The conditions noted are these: ATCC27853, 24 h, read-out: Mean Diameter of Inhibition Zone (IZ).
In assay [6] the test system is Escherichia coli (ATCC 25922). Put plainly: Paper disk diffusion MIC. To be noted: ATCC25922, 24 h, read-out: Minimal Inhibitory Concentration (MIC). The procedure, abridged: as §1
Assay [7] deals with Staphylococcus aureus (ATCC 29213). Description: Agar plate diffusion, inhibition zone. The conditions noted are these: ATCC29213, 24 h, read-out: Mean Diameter of Inhibition Zone (IZ).
In assay [8] the test system is Bacillus subtilis (ATCC 6633). Description: Agar plate diffusion, inhibition zone. The conditions noted are these: ATCC6633, 24 h, read-out: Mean Diameter of Inhibition Zone (IZ).
Assay [9] concerns MRSA. Description: Agar plate diffusion, inhibition zone. The conditions noted are these: Staphylococcus aureus, 24 h, read-out: Mean Diameter of Inhibition Zone (IZ).
Assay [10] has as its system Bacillus subtilis (ATCC 6633). Description: Paper disk diffusion MIC. The conditions noted are these: ATCC6633, 24 h, read-out: Minimal Inhibitory Concentration (MIC). The procedure, abridged: as §1

With `O=C(O)c1cn(C2CC2)c2cc(N3CCNCC3)c(F)cc2c1=O` [Ciprofloxacin, reference compound], the MIC in assay [1] came to 0.78 mg/L (≈ 2.35 µM); in [3] it was 3.13 mg/L (≈ 9.45 µM); in the assay on MRSA [4] it was 1.25 mg/L (≈ 3.77 µM); in assay [6] it was 1.57 mg/L (≈ 4.74 µM); in assay [10], 0.8 mg/L (≈ 2.41 µM). Moreover, the zone of inhibition (in general, the size of the clear area around the sample on an inoculated plate) at 500 µg/mL in assay [2] was determined as 27 ± 0.98 mm; in [5], 24 ± 0.47 mm; in [7], 27 ± 0.23 mm; in [8] it was 29 ± 0.15 mm; in the assay on MRSA [9] it was 22 ± 0.5 mm.

Turning to `NS(=O)(=O)c1ccc(-n2c(SCC(=O)Nc3ccccc3)nc3ccccc3c2=O)cc1` [Compound 5, 2-((4-Oxo-3-(4-sulfamoylphenyl)-3,4-dihydroquinazolin-2-yl)thio)-N-phenylacetamide], the MIC in [1] is 1.56 mg/L (≈ 3.34 µM); in assay [3] it was 20 mg/L (≈ 42.9 µM); in the assay on MRSA [4] it was 10 mg/L (≈ 21.4 µM); in assay [6], 10 mg/L (≈ 21.4 µM); in [10], 2.5 mg/L (≈ 5.36 µM). For the same molecule, the zone of inhibition at 500 µg/mL is 14 ± 0.23 mm in assay [2]; 15 ± 0.21 mm in assay [5]; 22 ± 0.31 mm in assay [7]; 25 ± 0.07 mm in assay [8]; 20 ± 0.18 mm with MRSA [9].

Consider `Cc1ccccc1NC(=O)CSc1nc2ccccc2c(=O)n1-c1ccc(S(N)(=O)=O)cc1` [Compound 6, 2-((4-Oxo-3-(4-sulfamoylphenyl)-3,4-dihydroquinazolin-2-yl)thio)-N-2-tolylacetamide], for which the MIC is 31.2 mg/L (≈ 65 µM) in assay [1], 7.5 mg/L (≈ 15.6 µM) in assay [3], 5 mg/L (≈ 10.4 µM) in assay [6] and 15.6 mg/L (≈ 32.5 µM) in assay [10]. Moreover, the zone of inhibition at 500 µg/mL in assay [2] was determined as 15 ± 0.31 mm; in [5] it was 17 ± 0.13 mm; in assay [7] it was 14 ± 0.03 mm; in assay [8], 16 ± 0.1 mm.

Turning to `Cc1cccc(NC(=O)CSc2nc3ccccc3c(=O)n2-c2ccc(S(N)(=O)=O)cc2)c1` [Compound 7, 2-((4-Oxo-3-(4-sulfamoylphenyl)-3,4-dihydroquinazolin-2-yl)thio)-N-3-tolylacetamide], the MIC is 2.5 mg/L (≈ 5.2 µM) in assay [1]; 15.6 mg/L (≈ 32.5 µM) in [3]; 7.81 mg/L (≈ 16.3 µM) in the assay with MRSA [4]; 20 mg/L (≈ 41.6 µM) in [6]; 1.25 mg/L (≈ 2.6 µM) in assay [10]. Besides, the zone of inhibition at 500 µg/mL was 12 ± 0.15 mm in assay [2]; 14 ± 0.03 mm in assay [5]; 15 ± 0.07 mm in [7]; 20 ± 0.21 mm in [8]; 10 ± 0.02 mm with MRSA [9].

Consider `Cc1ccc(NC(=O)CSc2nc3ccccc3c(=O)n2-c2ccc(S(N)(=O)=O)cc2)cc1` [Compound 8, 2-((4-Oxo-3-(4-sulfamoylphenyl)-3,4-dihydroquinazolin-2-yl)thio)-N-4-tolylacetamide], for which the MIC amounted to 12.5 mg/L (≈ 26 µM) in assay [1], 20 mg/L (≈ 41.6 µM) in the assay on MRSA [4] and 6.31 mg/L (≈ 13.1 µM) in assay [10]. For the same molecule, the zone of inhibition at 500 µg/mL worked out at 23 ± 0.09 mm in assay [7], 26 ± 0.16 mm in assay [8] and 19 ± 0.01 mm in the assay with MRSA [9].

Take `CN(C)[C@@H]1C(O)=C(C(N)=O)C(=O)[C@@]2(O)C(O)=C3C(=O)c4c(O)cccc4[C@@](C)(O)[C@H]3C[C@@H]12` [Tetracycline, reference compound]: the MIC in assay [1] turned out to be 62.5 mg/L (≈ 141 µM); in assay [3] it was 62.5 mg/L (≈ 141 µM); in assay [6] it was 15.6 mg/L (≈ 35.2 µM); in [10], 31.2 mg/L (≈ 70.3 µM). Besides, the zone of inhibition at 500 µg/mL came to 23 ± 0.31 mm in assay [2], 20 ± 0.1 mm in assay [5], 25 ± 0.04 mm in [7] and 25 ± 0.01 mm in assay [8].

For `CN[C@H](CC(C)C)C(=O)N[C@H]1C(=O)N[C@@H](CC(N)=O)C(=O)N[C@H]2C(=O)N[C@H]3C(=O)N[C@H](C(=O)N[C@H](C(=O)O)c4cc(O)cc(O)c4-c4cc3ccc4O)[C@H](O)c3ccc(c(Cl)c3)Oc3cc2cc(c3O[C@@H]2O[C@H](CO)[C@@H](O)[C@H](O)[C@H]2O[C@H]2C[C@](C)(N)[C@H](O)[C@H](C)O2)Oc2ccc(cc2Cl)[C@H]1O` [Vancomycin, reference compound], the MIC in [1] came to 1.57 mg/L (≈ 1.08 µM); in assay [3], 2.5 mg/L (≈ 1.73 µM); with MRSA [4], 3.9 mg/L (≈ 2.69 µM); in assay [6], 1.38 mg/L (≈ 0.952 µM); in assay [10] it was 1.95 mg/L (≈ 1.35 µM). Also, the zone of inhibition at 500 µg/mL is 24 ± 0.2 mm in [2]; 22 ± 0.85 mm in assay [5]; 17 ± 0.11 mm in assay [7]; 21 ± 0.4 mm in [8]; 14 ± 0.65 mm in the assay with MRSA [9].

The record behind these values is PMC7211327 (International Journal of Nanomedicine, 2020).
